Sampled rows, rich in hits. Any-hit rate of the full collection: about 0.77%.
mIAP block = blocks mouse intestinal alkaline phosphatase. purified mouse IAP, CDP-Star luminescence, 30 min. inhibition, % at 10 µM. 0.2% of 330,000 active. AID 2806;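 active = inhibition of at least 40% at 10 µM in the primary screen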
hIAP block = human IAP inhibition; purified IAP, CDP-Star luminescence, 30 min; AID 2544; inhibition, % at 10 µM; 0.12% of 330,000 active;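 active = inhibition reaching a set limit with compound at 10 µM in the primary screen, cut at about 35% in these data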
Target sequence (P09923 whole entry, looked up): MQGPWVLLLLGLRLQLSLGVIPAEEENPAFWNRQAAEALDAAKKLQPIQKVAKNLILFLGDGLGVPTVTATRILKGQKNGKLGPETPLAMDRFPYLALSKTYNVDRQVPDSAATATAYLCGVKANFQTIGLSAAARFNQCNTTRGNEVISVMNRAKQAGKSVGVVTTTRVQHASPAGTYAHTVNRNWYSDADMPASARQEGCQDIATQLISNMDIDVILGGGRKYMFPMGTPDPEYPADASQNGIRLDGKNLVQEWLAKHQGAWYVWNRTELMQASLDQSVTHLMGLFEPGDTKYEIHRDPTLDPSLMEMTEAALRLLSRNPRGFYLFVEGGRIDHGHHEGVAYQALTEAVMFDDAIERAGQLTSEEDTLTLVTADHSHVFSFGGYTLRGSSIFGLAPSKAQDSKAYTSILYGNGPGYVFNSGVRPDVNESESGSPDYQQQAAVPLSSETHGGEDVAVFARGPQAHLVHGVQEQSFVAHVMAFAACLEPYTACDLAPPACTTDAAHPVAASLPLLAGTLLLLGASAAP
hIAP activ = increases human intestinal alkaline phosphatase activity; P09923; purified human IAP, CDP-Star luminescence, 30 min; active compounds read high; 1 = vehicle-only enzyme, 0 = enzyme-free background; activation factor at 10 µM; 0.16% of 330,000 active; AID 2524;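 active = activation factor of the enzyme at least 2-fold when tested at 20 µM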
mIAP activ = increases mouse intestinal alkaline phosphatase activity | muIAP, CDP-Star luminescence, 30 min; active compounds read high; 1 = vehicle-only enzyme signal, 0 = enzyme-free wells | AID 2805 | activation factor at 10 µM | 0.24% of 330,000 active;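 active = activation factor of at least 2 at 20 µM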
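Assay system: mouse IAP enzyme; reagent: chemiluminescent substrate CDP-Star; dosing: test compounds delivered from DMSO solution; schedule: 30 min at room temperature; measured by: luminescence from enzymatic CDP-Star hydrolysis; controls: DMSO-only wells and no-enzyme negative control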
bIAP inhibitor = blocks bovine intestinal alkaline phosphatase activity; purified bovine IAP, CDP-star luminescence, 30 min; inhibition, % at 20 µM; 190,000 tested, under 10 active;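 active = over 50% inhibition of intestinal alkaline phosphatase at 20 µM in the single-dose screen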
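Assay system: bovine IAP enzyme; medium: DEA buffer 100 mM, pH 9.8, with MgCl2 1.0 mM, ZnCl2 0.02 mM; doses: 20 µM single dose; incubation: enzyme reaction for 30 min at room temperature; detection: CDP-star luminescence signal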
bIAP activator = intestinal alkaline phosphatase (bovine) activation; purified bovine IAP, CDP-star luminescence, 30 min; active compounds read high; fold of DMSO-control signal, blank-subtracted; activation factor at 20 µM; 0.17% of 200,000 active; AID 1016;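 active = activation factor of 2 or more at 20 µM, a signal rise over negative controls twice the positive control's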
hIAP act conf = human IAP activation confirmation. purified IAP, CDP-Star luminescence, 30 min; active compounds read low. 10% of 880 active. activation (%Activity, negative = activation), % at 8.3 µM. shares compounds with hIAP activ;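 active = at least twofold enzyme activation in any of six single-dose repeats, which the averaged readout prints as negative percent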
A number is an active result; i = inactive; nt = no result shown.

SMILES	mIAP block	hIAP block	hIAP activ	mIAP activ	bIAP inhibitor	bIAP activator	hIAP act conf
Cc1ccc(CSc2ccc3nnc(-c4ccccn4)n3n2)cc1	i	i	i	i	i	i	nt
c1ccc(-c2c(-c3ccccc3)n(Cc3ccco3)c3ncnc(NCCCn4ccnc4)c23)cc1	i	i	i	i	i	49	nt
CCOc1cccc2sc(Nc3nc4ccc(NC(C)=O)cc4s3)nc12	i	i	2.08	i	i	i	i
CC(NC(=S)NC1CCC(C(C)(C)C)CC1)c1ccccc1 (stereo not given)	i	i	2.01	4.48	nt	nt	-111.3
Cc1ccc(S(=O)(=O)NNC(=O)Nc2ccc([N+](=O)[O-])cc2)c(C)c1	i	i	i	i	nt	nt	nt
COc1ccc(-c2c(C#N)c(N)nc3sc(C(=O)c4ccccc4)c(N)c23)cc1	nt	nt	nt	nt	i	i	nt
CCCOc1ccc(C(=O)NNC(=S)NC(C)=O)cc1	i	i	2.2	i	i	i	i
COc1ccc(N(C(=O)c2ccn[nH]2)C(C(=O)NC2CCCC2)c2ccc(F)cc2)cc1 (stereo not given)	i	i	2.48	i	nt	nt	i
CCCCNC(=O)N(O)C1N(/N=C/c2cccs2)C(=S)SC1(C)C (stereo not given)	i	36.1	i	i	nt	nt	i
Oc1ccccc1/C=N/Nc1cccc2cccnc12	i	i	i	i	i	2.7	nt
O=C(/C=C/c1ccco1)NC(=S)Nc1ccc(O)c(-c2nc3ccccc3s2)c1	53	i	i	i	i	i	nt
CN1C(=O)[C@H]2[C@@H](C3CC3)N3C(=O)CN(CC4CC4)C(=O)[C@@]3(C)[C@H]2C1=O	i	i	i	i	nt	nt	nt
COc1ccc(OC)c(NC(=S)NCc2ccccc2OC)c1	i	i	i	i	i	i	nt
Cc1[nH]n(-c2nc(-c3ccccc3F)cc(=O)[nH]2)c(=O)c1CCO	i	72	i	i	i	i	-40
COc1cccc(C2c3c(-c4ccccc4O)n[nH]c3C(=O)N2Cc2ccco2)c1 (stereo not given)	i	i	2.1	i	nt	nt	i
CCNS(=O)(=O)c1ccc(CCC(=O)N2CCCC2)cc1	i	42.4	i	i	nt	nt	i
CCN1CCN(C(c2cccs2)C(C)NC(=S)Nc2cc(C)ccc2C)CC1 (stereo not given)	i	i	i	i	nt	nt	nt
O=C1C2C3C=CC(C3)C2C(=O)N1c1n[nH]c(-c2cccnc2)n1 (stereo not given)	i	66	i	i	i	i	-82
COc1ccc(C(=O)Nc2cccc(C)c2)cc1S(=O)(=O)N1CCOCC1	i	i	i	i	i	i	nt
COc1ccc(C2=NN(C3=NN=C(N)Cc4ncnn43)C(O)(C(F)(F)F)C2)cc1 (stereo not given)	i	i	2.6	i	i	i	i
Cc1cc(=O)n2[nH]c(C(=O)O)nc2n1	i	i	i	i	i	i	nt
Cc1c(C(=O)NNC(=S)Nc2ccc(S(N)(=O)=O)cc2)oc2ccccc12	i	i	2.1	i	nt	nt	i
Cc1ccc(C(=O)NC(C)c2nc3ccccc3n2CC(=O)Nc2c(C)cc(C)cc2C)cc1 (stereo not given)	i	i	4	2.7	nt	nt	i
CC(=O)c1cccc(NC(=O)CSc2nnc(-c3cccnc3)o2)c1	i	i	i	i	i	i	nt
O=C(CNc1ccc(F)cc1Cl)Nc1cccc(S(=O)(=O)N2CCCCC2)c1	i	i	i	i	nt	nt	nt
SMILES	mIAP block	hIAP block	hIAP activ	mIAP activ	bIAP inhibitor	bIAP activator	hIAP act conf
Cc1cc(-c2csc(N)n2)c(C)n1C	i	i	i	i	i	i	nt
O=C(COC(=O)CNC(=O)c1ccccc1)NCCCc1ccccc1	i	i	i	i	nt	nt	nt
O=C(CN1CCN(CC(=O)Nc2ccc(OCc3ccccc3)cc2)CC1)Nc1ccc(F)cc1	i	i	i	i	nt	nt	nt
S=C(NCc1ccc(Cl)cc1)Nc1ccccc1Cl	i	i	i	i	i	i	nt
COC(=O)Cc1ccc(NC(=S)NCCSc2ccc(C)cc2)cc1	i	i	i	i	i	i	nt
COc1cc(OC)c(OC)cc1/C=N/n1c(-c2n[nH]c3c2CCC3)n[nH]c1=S	i	i	2.1	i	nt	nt	i
O=C(O)c1ccc(NC(=S)NC2CCCCC2)cc1	i	i	i	i	i	i	nt
COc1cccc(/C=N/NC(=O)c2ccc(=O)[nH]n2)c1O	i	i	2.44	i	nt	nt	i
CCOc1cc(N2CCOCC2)c(OCC)cc1NC(=O)COC(=O)c1ccc(Cl)cc1N	i	i	i	i	nt	nt	nt
O=C(CNS(=O)(=O)c1ccccc1)NNC(=O)C(Cl)Cl	i	i	2.23	i	i	i	i
